# Laboratory results: ChEMBL document CHEMBL1123775, “C3-methylated 5-hydroxy-2-(dipropylamino)tetralins: conformational and steric parameters of importance for central dopamine receptor activation” (1987)
# Active and inactive are the calls of the source. The calls are words filed in the database; no cut-off is given here.
# Legend:
# [1] = test system: Rattus norvegicus; assay: In vivo locomotor activity (accumulated counts/30 min) in nonpretreated rats after subcutaneous administration of 3.2 uM/Kg; format: functional
# In short: (§1)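 Nonpretreated rats injected sc with test drug 5 min before session; motility by photocell recording, counts accumulated over 30 min. Expressed as percent of saline controls, means ± SEM, n = 3-5; Student's t test vs saline controls.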
# [2] = test system: Rattus norvegicus; assay: In vivo locomotor activity (accumulated counts/30 min) in nonpretreated rats after subcutaneous administration of 0.32 uM/Kg; format: functional; in short: as §1
# [3] = test system: Rattus norvegicus; assay: Effect of in vivo DOPA accumulation in reserpine-pretreated rats at striatum region, at 5 mg/kg dosage administered sc; format: functional; settings: route subcutaneous
# [4] = test system: Rattus norvegicus; assay: Effect of in vivo DOPA accumulation in reserpine-pretreated rats at limbic region, at 5 mg/kg dosage administered subcutaneously; format: functional, Limbic system; settings: route subcutaneous
# [5] = test system: Rattus norvegicus; assay: In vivo locomotor activity (accumulated counts/30 min) in reserpine-pretreated rats, after subcutaneous administration of 3.2 uM/Kg; format: functional
# In short: (§2)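 Rats pretreated with reserpine 5 mg/kg sc 18 h earlier, then test drug sc immediately before session; photocell motility counts accumulated over 30 min, with gross behaviour observed through mirror. Mean ± SEM, n = 3-4; Student's t test vs saline controls; haloperidol pretreatment 0.5 mg/kg ip 30 min before used to test antagonism.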
# [6] = test system: Rattus norvegicus; assay: In vivo locomotor activity (accumulated counts/30 min) in reserpine-pretreated rats, after subcutaneous administration of 0.31 umol/kg; format: functional; in short: as §2
# [7] = test system: Rattus norvegicus; assay: Effect of in vivo DOPA accumulation in nonpretreated rats at limbic region, at 5 mg/kg dosage administered subcutaneously; I = Inactive; format: functional, organism-based; parameters: dose 5 mg/kg; settings: Limbic system
# In short: (§3)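 Nonpretreated rats given test drug sc 65 min and NSD 1015 (100 mg/kg ip) 30 min before death; saline controls. Limbic and striatal DOPA by HPLC with electrochemical detection.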
# [8] = test system: Rattus norvegicus; assay: Effect on in vivo DOPA accumulation in nonpretreated rats at striatum region at 5 mg/kg dosage administered subcutaneously; I = Inactive; format: functional, organism-based; parameters: dose 5 mg/kg; in short: as §3
# [9] = test system: Rattus norvegicus; assay: In vivo locomotor activity (accumulated counts/30 min) in reserpine-pretreated rats, after subcutaneous administration of 52 uM/Kg; format: functional; in short: as §2
# [10] = test system: Rattus norvegicus; assay: Effect on in vivo DOPA accumulation in nonpretreated rats at Limbic region, at 5 mg/kg dosage administered subcutaneously; I = Inactive; format: functional, organism-based; parameters: dose 5 mg/kg; settings: Limbic system; in short: as §3
# [11] = test system: Rattus norvegicus; assay: Evaluated for in vivo locomotor activity in nonpretreated rats, measured as accumulated counts/30 min at a dose of 52 umol/kg administered sc; format: functional; in short: as §1
# [12] = test system: Rattus norvegicus; assay: Effect of in vivo DOPA accumulation in reserpine-pretreated rats at striatum region, at 5 mg/kg dosage administered sc; I = Inactive; format: functional, organism-based; parameters: dose 5 mg/kg
# [13] = test system: Rattus norvegicus; assay: Effect on in vivo DOPA accumulation in nonpretreated rats at striatum region, at 5 mg/kg dosage administered subcutaneously; I = Inactive; format: functional, organism-based; parameters: dose 5 mg/kg; in short: as §3
# [14] = test system: Rattus norvegicus; assay: Effect of in vivo DOPA accumulation in reserpine-pretreated rats at limbic region, at 5 mg/kg dosage administered subcutaneously; I = Inactive; format: functional, organism-based; parameters: dose 5 mg/kg; settings: Limbic system
# [15] = test system: Rattus norvegicus; assay: In vivo locomotor activity (accumulated counts/30 min) in reserpine-pretreated rats, after subcutaneous administration of 10 uM/Kg; format: functional; in short: as §2
# [16] = test system: Rattus norvegicus; assay: In vivo locomotor activity (accumulated counts/30 min) in reserpine-pretreated rats, after subcutaneous administration of 0.32 uM/Kg; format: functional; in short: as §2
# [17] = test system: Rattus norvegicus; assay: In vivo locomotor activity (accumulated counts/30 min) in reserpine-pretreated rats, after subcutaneous administration of 39 uM/Kg; format: functional; in short: as §2
# [18] = test system: Rattus norvegicus; assay: Effect of in vivo DOPA accumulation in reserpine-pretreated rats at striatum region, at 5 mg/kg dosage administered subcutaneously; format: functional; settings: sc, route subcutaneous
# [19] = Rattus norvegicus, Limbic system, sc, read-out: ED50
smiles,measurement,setting,value
CN1CCc2cccc3c2[C@H]1Cc1ccc(O)c(O)c1-3 [APOMORPHINE],Locomotor activity,[1],277
same,Locomotor activity,[2],52
same,ED50,[3],0.044 µmol/kg
same,ED50,[4]; [19],0.041 µmol/kg
same,Locomotor activity,[5],366
CCCN(CCC)[C@H]1CCc2c(O)cccc2C1,ED50,[3],0.004 µmol/kg
same,ED50,[4]; [19],0.004 µmol/kg
same,Locomotor activity,[6],155
CCCN(CCC)[C@@H]1Cc2cccc(O)c2C[C@H]1C (stereo in doubt; (+)5) [listing 1 of 2 here],ED50,[7],inactive
same,ED50,[8],inactive
CCCN(CCC)[C@@H]1Cc2cccc(O)c2C[C@H]1C (stereo in doubt; (-)5),ED50,[3],3.1 µmol/kg
same,ED50,[4]; dose 5 mg/kg,3.5 µM/kg
same,Locomotor activity,[9],53
CCCN(CCC)[C@@H]1Cc2cccc(O)c2C[C@@H]1C,ED50,[10],inactive
same,Locomotor activity,[11],70
same,ED50,[12],inactive
same,ED50,[13],inactive
same,ED50,[14],inactive
same,Locomotor activity,[15],12
same,ED50,[3],0.005 µmol/kg
same,Locomotor activity,[16],110
same,ED50,[4]; [19],0.005 µmol/kg
CCCN(CCC)[C@@H]1CCc2c(O)cccc2C1,ED50,[3],0.65 µmol/kg
same,ED50,[4]; [19],0.41 µmol/kg
same,Locomotor activity,[17],43
CCCN(CCC)[C@@H]1Cc2cccc(O)c2C[C@H]1C (stereo in doubt; (+)5) [listing 2 of 2 here],Locomotor activity,[11],84
same,ED50,[18],25 µmol/kg
same,ED50,[4]; dose 5 mg/kg,25 µM/kg
same,Locomotor activity,[9],55
